From PubChem BioAssay AID504829 (Southern Research Specialized Biocontainment Screening …, 2011)

What follows are compounds tested on HEp-2 RSV CPE, time of addition, CellTiter-Glo viability (assay: HEp-2 viability after RSV infection, timed dosing – cell-based, time of addition, mechanism study for RSV inhibitor project (AID 504829)). Conditions: at 25 µM; stronger effect = higher value.
Summary of the method: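 System – HEp-2 cells · Also added – RSV Long strain, MOI 0.12 · Doses – single dose, 25 µM final, with 0.5% DMSO final · Schedule – compound addition from 1 h before to 24 h after infection · Signal – ATP-based luminescence with CellTiter-Glo reagent · Read-out – percent viable HEp-2 cells for each compound addition time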

Compound	viability (protection from CPE)
COc1ccc(C)c(NC(=O)[C@@H]2CCCN2S(=O)(=O)c2cccc3cccnc23)c1	81.8%
Cc1ccc(NC(=O)[C@@H]2CCCN2S(=O)(=O)c2cccc3cccnc23)c(C)c1	77.1%
Cc1ccc(C)c(NC(=O)[C@@H]2CCCN2S(=O)(=O)c2cccc3cccnc23)c1	91.4%

Same assay, conditions: measured here: added 1 h before infection; at 25 µM; stronger effect = higher value

Compound	viability
COc1ccc(C)c(NC(=O)[C@@H]2CCCN2S(=O)(=O)c2cccc3cccnc23)c1	90.4%
Cc1ccc(NC(=O)[C@@H]2CCCN2S(=O)(=O)c2cccc3cccnc23)c(C)c1	87.5%
Cc1ccc(C)c(NC(=O)[C@@H]2CCCN2S(=O)(=O)c2cccc3cccnc23)c1	91.6%

Same assay, conditions: measured here: added 1 h post infection; at 25 µM; stronger effect = higher value

Compound	viability
COc1ccc(C)c(NC(=O)[C@@H]2CCCN2S(=O)(=O)c2cccc3cccnc23)c1	63.3%
Cc1ccc(NC(=O)[C@@H]2CCCN2S(=O)(=O)c2cccc3cccnc23)c(C)c1	56%
Cc1ccc(C)c(NC(=O)[C@@H]2CCCN2S(=O)(=O)c2cccc3cccnc23)c1	61.7%

Same assay, conditions: measured here: added 7 h post infection; at 25 µM; stronger effect = higher value

Compound	viability
COc1ccc(C)c(NC(=O)[C@@H]2CCCN2S(=O)(=O)c2cccc3cccnc23)c1	52.1%
Cc1ccc(NC(=O)[C@@H]2CCCN2S(=O)(=O)c2cccc3cccnc23)c(C)c1	51.8%
Cc1ccc(C)c(NC(=O)[C@@H]2CCCN2S(=O)(=O)c2cccc3cccnc23)c1	49.6%

Same assay, conditions: measured here: added 21 h post infection; at 25 µM; stronger effect = higher value

Compound	viability
COc1ccc(C)c(NC(=O)[C@@H]2CCCN2S(=O)(=O)c2cccc3cccnc23)c1	34.3%
Cc1ccc(NC(=O)[C@@H]2CCCN2S(=O)(=O)c2cccc3cccnc23)c(C)c1	29%
Cc1ccc(C)c(NC(=O)[C@@H]2CCCN2S(=O)(=O)c2cccc3cccnc23)c1	35.1%

Same assay, conditions: measured here: added 24 h post infection; at 25 µM; stronger effect = higher value

Compound	viability
COc1ccc(C)c(NC(=O)[C@@H]2CCCN2S(=O)(=O)c2cccc3cccnc23)c1	24.8%
Cc1ccc(NC(=O)[C@@H]2CCCN2S(=O)(=O)c2cccc3cccnc23)c(C)c1	23.1%
Cc1ccc(C)c(NC(=O)[C@@H]2CCCN2S(=O)(=O)c2cccc3cccnc23)c1	27.7%
